# Measurements published in ChEMBL document CHEMBL4406804, “Discovery of a Potent Steroidal Glucocorticoid Receptor Antagonist with Enhanced Selectivity against the Progesterone and Androgen Receptors (OP-3633)” (J Med Chem, 2019).
# Activity calls are given as the source filed them. The calls are words filed in the database; no cut-off is given here.
# Tests used:
# [1] = target: T1, Progesterone receptor (Homo sapiens) (UniProt P06401); experiment: Agonist activity at human progesterone receptor expressed in CHO-K1 cells harboring firefly luciferase gene after 20 hrs by One-Glo luciferase reporter gene assay; assay type: cell-based
# T1 sequence (whole entry): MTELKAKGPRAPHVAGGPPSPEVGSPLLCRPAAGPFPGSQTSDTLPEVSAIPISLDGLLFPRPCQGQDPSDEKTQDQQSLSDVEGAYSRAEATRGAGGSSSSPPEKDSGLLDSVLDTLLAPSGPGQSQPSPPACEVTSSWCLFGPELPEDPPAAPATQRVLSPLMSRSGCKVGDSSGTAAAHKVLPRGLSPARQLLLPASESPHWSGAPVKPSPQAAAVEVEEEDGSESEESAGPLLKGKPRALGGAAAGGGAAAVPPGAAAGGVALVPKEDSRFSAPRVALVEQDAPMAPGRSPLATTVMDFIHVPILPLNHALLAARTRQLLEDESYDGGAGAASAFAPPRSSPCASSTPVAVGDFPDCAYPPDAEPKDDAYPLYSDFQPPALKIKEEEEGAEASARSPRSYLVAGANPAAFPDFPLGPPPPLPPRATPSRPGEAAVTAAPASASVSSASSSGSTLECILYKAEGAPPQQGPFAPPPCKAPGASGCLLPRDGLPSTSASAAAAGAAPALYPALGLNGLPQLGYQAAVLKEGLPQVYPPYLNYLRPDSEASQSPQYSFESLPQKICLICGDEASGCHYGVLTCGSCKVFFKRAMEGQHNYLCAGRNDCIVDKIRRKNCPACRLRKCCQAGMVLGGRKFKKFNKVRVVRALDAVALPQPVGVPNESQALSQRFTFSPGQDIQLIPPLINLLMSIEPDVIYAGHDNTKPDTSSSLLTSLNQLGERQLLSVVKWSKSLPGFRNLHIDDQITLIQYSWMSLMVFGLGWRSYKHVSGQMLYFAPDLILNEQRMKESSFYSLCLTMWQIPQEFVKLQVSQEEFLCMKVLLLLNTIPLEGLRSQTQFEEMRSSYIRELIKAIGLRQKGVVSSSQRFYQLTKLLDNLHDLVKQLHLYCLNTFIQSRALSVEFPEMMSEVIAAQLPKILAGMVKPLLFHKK
# Outline: (§1)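 Cell-based luciferase reporter assays for GR, AR and PR, run in agonist and antagonist modes. Potency and Emax are averages of at least two determinations, reported with SD.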
# [2] = target: T2, Androgen receptor (Homo sapiens, UniProt P10275); experiment: Antagonist activity at human androgen receptor in human LNCAP cells harboring firefly luciferase gene after 20 hrs by One-Glo luciferase reporter gene assay; assay type: cell-based; outline: as §1
# T2 sequence (P10275 whole entry): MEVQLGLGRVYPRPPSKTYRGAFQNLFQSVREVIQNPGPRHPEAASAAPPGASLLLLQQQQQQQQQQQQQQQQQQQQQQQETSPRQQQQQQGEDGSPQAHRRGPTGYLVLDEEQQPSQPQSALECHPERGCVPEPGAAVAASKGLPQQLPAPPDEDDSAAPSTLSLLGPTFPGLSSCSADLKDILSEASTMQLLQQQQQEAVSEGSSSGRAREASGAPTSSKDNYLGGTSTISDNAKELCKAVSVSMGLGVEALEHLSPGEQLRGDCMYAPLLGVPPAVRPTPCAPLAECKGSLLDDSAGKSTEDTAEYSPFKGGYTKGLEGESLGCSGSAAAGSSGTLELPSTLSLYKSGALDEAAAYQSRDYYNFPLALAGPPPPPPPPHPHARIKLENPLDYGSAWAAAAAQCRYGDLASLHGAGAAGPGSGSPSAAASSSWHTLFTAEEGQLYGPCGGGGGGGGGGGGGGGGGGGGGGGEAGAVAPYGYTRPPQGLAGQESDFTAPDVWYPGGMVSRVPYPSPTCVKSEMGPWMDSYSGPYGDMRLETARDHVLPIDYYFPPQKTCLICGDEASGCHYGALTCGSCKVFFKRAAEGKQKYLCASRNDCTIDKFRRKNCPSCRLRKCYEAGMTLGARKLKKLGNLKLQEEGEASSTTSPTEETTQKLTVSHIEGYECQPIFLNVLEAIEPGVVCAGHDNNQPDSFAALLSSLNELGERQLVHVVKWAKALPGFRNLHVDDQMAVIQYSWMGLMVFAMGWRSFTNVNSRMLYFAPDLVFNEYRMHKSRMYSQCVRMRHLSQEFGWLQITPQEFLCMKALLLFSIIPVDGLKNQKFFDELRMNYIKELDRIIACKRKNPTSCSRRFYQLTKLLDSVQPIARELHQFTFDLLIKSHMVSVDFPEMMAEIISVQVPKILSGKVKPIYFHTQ
# [3] = target: T3, Glucocorticoid receptor (Homo sapiens, UniProt P04150); experiment: Antagonist activity at human glucocorticoid receptor expressed in CHO-K1 cells harboring firefly luciferase gene after 20 hrs by One-Glo luciferase reporter gene assay; assay type: cell-based
# T3 sequence (P04150 whole entry): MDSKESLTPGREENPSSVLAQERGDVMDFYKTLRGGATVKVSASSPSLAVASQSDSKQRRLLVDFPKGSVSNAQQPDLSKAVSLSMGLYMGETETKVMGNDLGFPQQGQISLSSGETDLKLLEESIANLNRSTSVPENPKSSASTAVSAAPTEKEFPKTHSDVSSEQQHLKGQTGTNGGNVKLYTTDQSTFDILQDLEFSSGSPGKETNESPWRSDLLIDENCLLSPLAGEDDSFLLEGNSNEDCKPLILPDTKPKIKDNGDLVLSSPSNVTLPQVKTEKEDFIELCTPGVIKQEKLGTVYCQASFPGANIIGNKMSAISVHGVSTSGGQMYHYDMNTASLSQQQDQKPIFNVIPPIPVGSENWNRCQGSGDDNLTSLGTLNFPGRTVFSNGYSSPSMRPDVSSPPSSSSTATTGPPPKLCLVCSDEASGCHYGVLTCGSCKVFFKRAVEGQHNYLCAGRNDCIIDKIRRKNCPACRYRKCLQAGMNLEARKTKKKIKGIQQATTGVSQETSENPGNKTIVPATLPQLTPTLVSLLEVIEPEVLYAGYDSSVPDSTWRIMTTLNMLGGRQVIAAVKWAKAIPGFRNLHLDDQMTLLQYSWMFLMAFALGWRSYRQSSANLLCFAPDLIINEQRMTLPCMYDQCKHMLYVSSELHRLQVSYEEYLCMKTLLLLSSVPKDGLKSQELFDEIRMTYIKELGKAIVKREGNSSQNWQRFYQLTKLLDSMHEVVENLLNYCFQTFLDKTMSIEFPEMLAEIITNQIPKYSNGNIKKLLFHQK
# [4] = target: T2, Androgen receptor; experiment: Agonist activity at human androgen receptor in human LNCAP cells harboring firefly luciferase gene after 20 hrs by One-Glo luciferase reporter gene assay relative to mifepristone; assay type: cell-based; outline: as §1
# [5] = target: CYP3A4 (Homo sapiens, UniProt P08684); experiment: Inhibition of CYP3A4 (unknown origin) at 10 uM using midazolam as substrate relative to control; assay type: ADME; conditions: probe midazolam
# CYP3A4, sequence (P08684 whole entry): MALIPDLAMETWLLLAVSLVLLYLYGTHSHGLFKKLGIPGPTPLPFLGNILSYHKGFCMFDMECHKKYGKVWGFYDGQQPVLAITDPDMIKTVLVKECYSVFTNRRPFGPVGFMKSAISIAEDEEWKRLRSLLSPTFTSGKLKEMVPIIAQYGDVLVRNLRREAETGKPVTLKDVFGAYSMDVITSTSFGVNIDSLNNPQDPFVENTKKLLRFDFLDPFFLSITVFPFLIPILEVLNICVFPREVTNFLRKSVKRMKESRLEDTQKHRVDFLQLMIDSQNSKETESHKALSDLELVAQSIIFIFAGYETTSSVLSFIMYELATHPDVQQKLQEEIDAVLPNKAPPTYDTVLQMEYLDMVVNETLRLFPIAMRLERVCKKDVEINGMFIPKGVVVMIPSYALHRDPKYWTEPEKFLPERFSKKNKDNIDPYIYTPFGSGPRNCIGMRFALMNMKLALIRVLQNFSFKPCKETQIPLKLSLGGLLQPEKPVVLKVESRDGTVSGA
structure (smiles),measurement,setting,value
CC#C[C@]1(O)CC[C@H]2[C@@H]3CCC4=CC(=O)CC[C@]4(C)[C@H]3[C@@H](c3ccc(N(C)C)cc3)C[C@@]21C,agonist activity,[1],inactive
same,IC50,[2],912 nM
same,IC50,[3],29 nM
same,Emax at 20 h,[4],13.3%
same,inhibition at 10 µM,[5],34%
